Type in all cases: cell-based
Test [1] concerns the target T1, P2X purinoceptor 7 (Rattus norvegicus) (UniProt Q64663).
T1 sequence (whole entry): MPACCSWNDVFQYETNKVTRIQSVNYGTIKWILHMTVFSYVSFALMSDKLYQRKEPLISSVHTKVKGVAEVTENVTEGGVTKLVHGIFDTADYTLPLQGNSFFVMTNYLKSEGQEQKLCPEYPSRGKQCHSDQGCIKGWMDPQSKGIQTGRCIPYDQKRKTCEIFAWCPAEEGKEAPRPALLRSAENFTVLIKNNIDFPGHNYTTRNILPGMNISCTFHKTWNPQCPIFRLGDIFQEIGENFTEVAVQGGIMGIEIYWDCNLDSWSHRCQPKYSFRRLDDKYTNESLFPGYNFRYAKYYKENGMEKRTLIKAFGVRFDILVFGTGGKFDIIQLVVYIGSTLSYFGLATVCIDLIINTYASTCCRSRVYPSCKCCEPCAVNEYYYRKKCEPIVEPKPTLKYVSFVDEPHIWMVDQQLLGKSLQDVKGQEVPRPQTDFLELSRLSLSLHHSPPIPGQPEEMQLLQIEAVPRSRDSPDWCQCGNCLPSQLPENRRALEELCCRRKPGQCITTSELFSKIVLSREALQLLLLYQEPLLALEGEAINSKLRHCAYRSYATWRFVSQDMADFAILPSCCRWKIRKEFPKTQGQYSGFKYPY
Put plainly: Antagonist activity at rat P2X7 receptor expressed in Xenopus laevis oocytes assessed as reduction in ATP-induced channel currents at 100 uM by TEVC electrophysiology assay relative to control. The note with it: Oocyte, filed as antagonist. Put shortly: (§1)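 Two-electrode voltage clamp at −70 mV in low divalent-cation solution, oocytes incubated 1–2 days at 16–18 °C after 50 nL cRNA injection: rP2X1 and rP2X4 at 0.5 mg/mL, rP2X2 0.1 mg/mL, rP2X7 25 μg/mL. ATP 10 μM for rP2X1 and rP2X2, 30 μM for rP2X4 and rP2X7. Compound applied 3 min without perfusion. Currents normalized to control; three oocytes from two frogs.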

Test [2] concerns the target T2, P2X purinoceptor 4 (Rattus norvegicus) (UniProt P51577).
T2 sequence (whole entry): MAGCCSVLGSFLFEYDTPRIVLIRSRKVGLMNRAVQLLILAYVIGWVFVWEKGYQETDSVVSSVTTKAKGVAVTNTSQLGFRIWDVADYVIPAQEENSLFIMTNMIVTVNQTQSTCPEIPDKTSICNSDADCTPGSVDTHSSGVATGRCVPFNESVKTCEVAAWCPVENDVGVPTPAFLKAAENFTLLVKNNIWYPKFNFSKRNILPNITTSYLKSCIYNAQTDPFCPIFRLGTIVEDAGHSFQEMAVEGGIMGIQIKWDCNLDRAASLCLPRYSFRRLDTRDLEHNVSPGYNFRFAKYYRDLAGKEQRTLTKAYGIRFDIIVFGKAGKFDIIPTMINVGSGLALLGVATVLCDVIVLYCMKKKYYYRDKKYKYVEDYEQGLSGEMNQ
Put plainly: Antagonist activity at rat P2X4 receptor expressed in Xenopus laevis oocytes assessed as reduction in ATP-induced channel currents at 100 uM by TEVC electrophysiology assay relative to control. The note with it: Oocyte. Put shortly: as §1

Test [3] has as its target T3, P2X purinoceptor 7 (Homo sapiens) (UniProt Q99572).
T3 sequence (whole entry): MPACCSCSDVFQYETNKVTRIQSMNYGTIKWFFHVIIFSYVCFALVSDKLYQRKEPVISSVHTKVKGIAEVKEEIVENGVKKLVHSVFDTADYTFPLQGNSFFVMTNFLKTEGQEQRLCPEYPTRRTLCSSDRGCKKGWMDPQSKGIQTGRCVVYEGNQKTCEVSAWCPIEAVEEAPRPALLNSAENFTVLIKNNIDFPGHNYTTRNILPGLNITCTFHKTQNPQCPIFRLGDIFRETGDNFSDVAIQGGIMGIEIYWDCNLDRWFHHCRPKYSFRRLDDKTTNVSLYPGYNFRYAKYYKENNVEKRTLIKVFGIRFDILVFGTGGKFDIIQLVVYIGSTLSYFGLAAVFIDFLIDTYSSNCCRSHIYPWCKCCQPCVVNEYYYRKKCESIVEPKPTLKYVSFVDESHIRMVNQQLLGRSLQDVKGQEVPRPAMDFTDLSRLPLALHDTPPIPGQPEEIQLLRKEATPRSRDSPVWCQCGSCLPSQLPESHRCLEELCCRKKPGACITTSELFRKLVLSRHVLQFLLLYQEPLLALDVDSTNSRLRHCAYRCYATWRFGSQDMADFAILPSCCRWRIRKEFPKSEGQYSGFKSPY
Put plainly: Antagonist activity at human P2X7 receptor expressed in HEK293 cells assessed as reduction in benzoyl-ATP-induced YO-PRO-1 dye uptake at 10 uM pre-incubated for 20 mins before YO-PRO-1 addition and measured after 25 mins by fluorescence plate reader analysis relative to control. The note with it: filed as antagonist, time 45.0 min. Put shortly:
(§2)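 Stably transfected hP2X7-HEK293 cells, 48 h after seeding, in Mg²⁺-free Krebs-HEPES (0.2 mM CaCl₂, pH 7.4). Compound preincubation 20 min, then YO-PRO-1 2 μM, then BzATP 30 μM. Fluorescence at 485/520 nm read for 25 min. Each well normalized to Fmax (0.5% Triton X-100) and Fmin (2 M MnCl₂): F = (Fx − F0)/(Fmax − Fmin). Triplicates from three cultures. IC50 is the concentration halving BzATP-induced uptake.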

In test [4] the target is T4, P2X purinoceptor 2 (Rattus norvegicus) (UniProt P49653).
T4 sequence (whole entry): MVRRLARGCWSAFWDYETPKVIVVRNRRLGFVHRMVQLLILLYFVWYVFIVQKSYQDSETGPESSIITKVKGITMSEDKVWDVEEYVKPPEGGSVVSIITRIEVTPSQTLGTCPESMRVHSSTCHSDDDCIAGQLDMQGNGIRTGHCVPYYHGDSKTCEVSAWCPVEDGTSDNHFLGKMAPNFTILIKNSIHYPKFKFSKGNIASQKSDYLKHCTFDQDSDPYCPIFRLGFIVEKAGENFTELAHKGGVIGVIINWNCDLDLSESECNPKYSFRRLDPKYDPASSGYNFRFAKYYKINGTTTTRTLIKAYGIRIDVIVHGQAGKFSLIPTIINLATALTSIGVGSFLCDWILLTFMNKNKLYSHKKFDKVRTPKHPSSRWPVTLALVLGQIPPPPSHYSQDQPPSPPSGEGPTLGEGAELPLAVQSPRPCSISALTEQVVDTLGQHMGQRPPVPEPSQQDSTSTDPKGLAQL
Put plainly: Antagonist activity at rat P2X2 receptor expressed in Xenopus laevis oocytes assessed as reduction in ATP-induced channel currents at 100 uM by TEVC electrophysiology assay relative to control. As to conditions: Oocyte. Put shortly: as §1

In test [5] the target is T5, P2X purinoceptor 7 (Homo sapiens, UniProt Q99572).
T5 sequence (Q99572 whole entry): T3 sequence (whole entry)
Put plainly: Antagonist activity at human P2X7 receptor expressed in HEK293 cells assessed as reduction in benzoyl-ATP-induced YO-PRO-1 dye uptake pre-incubated for 20 mins before YO-PRO-1 addition and measured after 25 mins by fluorescence plate reader analysis relative to control. Put shortly:
as §2

SMILES strings stand for the structures. Activity calls are given as the source filed them. The calls are words filed in the database; no cut-off is given here.

Consider `O=C(Cn1cnc2c(Cl)ncnc21)c1ccc(Cl)cc1Cl`, for which the inhibition – broadly, the change of the read-out against control, counted positive when it falls – in test [1] is “Active”. Moreover, the inhibition entry in test [2] and in test [4] was “inactive” in each case. Further, the inhibition in test [3] turned out to be 63%. Moreover, in test [5], the concentration for half-maximal inhibition (IC50) (in general, the concentration needed to halve the response being measured) came out at 9 µM.

Source of the values: ChEMBL document CHEMBL4706687, “Synthesis and Pharmacological Evaluation of Novel Non-nucleotide Purine Derivatives as P2X7 Antagonists for the Treatment of Neuroinflammation” (J Med Chem, 2021).
